Measurements as given in ChEMBL document CHEMBL3813630, “Coumarin carboxylic acids as monocarboxylate transporter 1 inhibitors: In vitro and in vivo studies as potential anticancer agents” (Bioorg Med Chem Lett, 2016).

Assays:
MDA-MB-231 [1] = experiment: Cytotoxicity against human MDA-MB-231 cells expressing luc2 assessed as reduction in cell viability after 72 hrs by MTT assay; format: functional, cell-based; settings: MDA-MB-231, 72 h
Procedure, shortened: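 MDA-MB-231 cells grown in DMEM, 10% FBS, penicillin-streptomycin; 5 × 10^3 cells/well, 24 h at 37 °C, 5% CO2, then compound in replicate for 72 h.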

[2] = Cytotoxicity against mouse GL261 cells expressing luc2 assessed as reduction in cell viability after 72 hrs by MTT assay; format: functional, cell-based; settings: GL261, 72 h
Procedure, shortened: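 GL261-luc2 cells grown in DMEM, 10% FBS, 50 μg/mL geneticin, penicillin-streptomycin; 5 × 10^3 cells/well, 24 h at 37 °C, 5% CO2, then compound in replicate for 72 h.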

[3] = target: T1, Monocarboxylate transporter 1 (Rattus norvegicus, UniProt P53987); experiment: Inhibition of MCT1 in rat brain endothelial 4 cells assessed as L-[14C]-Lactate Uptake after 15 mins by scintillation spectrometric analysis; format: cell-based
T1 sequence (P53987 whole entry): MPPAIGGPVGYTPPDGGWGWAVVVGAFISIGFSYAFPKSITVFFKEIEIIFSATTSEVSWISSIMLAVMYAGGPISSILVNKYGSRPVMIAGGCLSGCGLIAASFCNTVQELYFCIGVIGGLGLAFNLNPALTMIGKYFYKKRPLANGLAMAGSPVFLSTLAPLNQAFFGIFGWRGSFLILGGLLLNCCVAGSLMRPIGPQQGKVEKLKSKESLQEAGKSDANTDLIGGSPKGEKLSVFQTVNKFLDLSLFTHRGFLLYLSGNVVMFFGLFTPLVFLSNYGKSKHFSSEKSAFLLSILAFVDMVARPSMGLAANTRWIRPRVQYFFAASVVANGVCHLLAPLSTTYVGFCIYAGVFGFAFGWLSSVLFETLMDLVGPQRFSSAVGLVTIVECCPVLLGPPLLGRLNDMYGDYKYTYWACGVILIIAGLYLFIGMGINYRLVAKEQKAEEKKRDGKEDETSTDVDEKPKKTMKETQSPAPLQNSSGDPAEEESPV

Mus musculus [4] = experiment: Toxicity in CD-1 mouse assessed as change in body weight at 20 mg/kg, ip qd; format: organism-based; settings: in vivo
Procedure, shortened: (§1)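 Healthy CD-1 mice were dosed once daily, either 20 mg/kg ip or 100 mg/kg by oral gavage. Control mice received vehicle (10% DMSO in saline). Animals were monitored for mortality, body weight change and apparent side effects, compared with the vehicle group. The study was conducted by GenScript under an approved IACUC protocol.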

Mus musculus [5] = experiment: Toxicity in CD-1 mouse assessed as visible toxic effects at 20 mg/kg, ip qd; format: organism-based; settings: in vivo; procedure, shortened: as §1
Mus musculus [6] = experiment: Toxicity in CD-1 mouse assessed as mortality at 20 mg/kg, ip qd; format: organism-based; settings: in vivo; procedure, shortened: as §1
[7] = Antitumor activity against MCT1 expressing mouse GL261 cells coexpressing luc2 syngrafted in C57BL/6 mouse assessed as tumor growth inhibition at 20 mg/kg, ip qd; format: functional; settings: C57BL/6, GL261, ip, read-out: TGI
Procedure, shortened: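 GL261-luc2 cells (5 × 10^6) in 1:1 matrigel-PBS injected into right flank of C57BL/6 mice (male and female); randomized, n = 6; dosing began at tumor volume 200 mm3; vehicle 10% DMSO in saline. Caliper measurement every 2–3 days, V = ab²/2. At study end tumors excised and weighed; % inhibition = [(C − T)/C] × 100 on mean tumor weights. Mann-Whitney test.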

Mus musculus [8] = experiment: Toxicity in CD-1 mouse assessed as mortality at 100 mg/kg, administered via oral gavage qd; format: organism-based; settings: in vivo; procedure, shortened: as §1
MDA-MB-231 [9] = experiment: Antitumor activity against MCT4 expressing human MDA-MB-231 cells coexpressing luciferase xenografted in SCID mouse assessed as tumor growth inhibition at 20 mg/kg, ip qd measured on day 19; format: functional; settings: MDA-MB-231, ip, 456 h, read-out: TGI
Procedure, shortened: (§2)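 Female SCID mice, right flank injected with 10 × 10^6 MDA-MB-231 cells in 1:1 matrigel-PBS; randomized, n = 6; dosing started at mean tumor volume ~100 mm3; vehicle 10% DMSO in saline. Study ended day 19; tumors excised and weighed; % inhibition = [(C − T)/C] × 100 from mean tumor weights versus vehicle. Mann-Whitney test.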

[10] = Efflux ratio of permeability from basolateral to apical side over apical to basolateral side in human Caco2 cells; format: ADME, cell-based; settings: caco-2
Mus musculus [11] = experiment: Toxicity in CD-1 mouse assessed as change in body weight at 100 mg/kg, administered via oral gavage qd; format: organism-based; settings: in vivo; procedure, shortened: as §1
Mus musculus [12] = experiment: Toxicity in CD-1 mouse assessed as visible toxic effects at 100 mg/kg, administered via oral gavage qd; format: organism-based; settings: in vivo; procedure, shortened: as §1
[13] = Permeability across basolateral side at pH 6.5 to apical side at pH 7.4 in human Caco2 cells assessed as compound recovery at 10 uM; format: ADME, cell-based; settings: caco-2, pH 6.5, 10 µM
[14] = Permeability across apical side at pH 6.5 to basolateral side at pH 7.4 in human Caco2 cells assessed as compound recovery at 10 uM; format: ADME, cell-based; settings: caco-2, pH 6.5, 10 µM
MDA-MB-231 [15] = experiment: Antitumor activity against MCT4 expressing human MDA-MB-231 cells coexpressing luciferase xenografted in SCID mouse assessed as tumor growth inhibition at 100 mg/kg, administered via oral gavage qd measured on day 19; format: functional; settings: MDA-MB-231, po, 456 h, read-out: TGI; procedure, shortened: as §2
MDA-MB-231 [16] = experiment: Antitumor activity against MCT4 expressing human MDA-MB-231 cells coexpressing luciferase xenografted in SCID mouse assessed as tumor growth inhibition at 0.5 mg/kg, ip for 5 days per week measured on day 19; format: functional; settings: MDA-MB-231, ip, read-out: TGI; procedure, shortened: as §2

| SMILES | IC50 [3] | Drug recovery [13] | IC50 (MDA-MB-231 [1]) | IC50 [2] | Drug recovery [14] | further results |
| --- | --- | --- | --- | --- | --- | --- |
| O=C(O)c1cc2ccc(N3CCCC3)cc2oc1=O | 0.38 µM |  | > 250 µM | > 250 µM |  |  |
| CCCN(CCC)c1ccc2cc(C(=O)O)c(=O)oc2c1 | 0.45 µM |  | > 250 µM | > 250 µM |  |  |
| C#CCN(CC#C)c1ccc2cc(C(=O)O)c(=O)oc2c1 | 0.21 µM |  | > 250 µM | > 250 µM |  |  |
| O=C(O)c1cc2ccc(N(Cc3ccccc3)Cc3ccccc3)cc2oc1=O | 0.09 µM | 55% | 240 µM | > 250 µM | 34% | Activity (Mus musculus [4]): Non-toxic; Activity (Mus musculus [5]): Non-toxic; Activity (Mus musculus [6]): Non-toxic; inhibition in vivo at 20 mg/kg [7]: 77%; Activity (Mus musculus [8]): Non-toxic; inhibition in vivo at 20 mg/kg (MDA-MB-231 [9]): 10%; Ratio [10]: 0.2; Activity (Mus musculus [11]): Non-toxic; Activity (Mus musculus [12]): Non-toxic; inhibition in vivo at 100 mg/kg (MDA-MB-231 [15]): 13% |
| COc1cc2c(c(OC)c1OC)-c1ccc(OC)c(=O)cc1[C@@H](NC(C)=O)CC2 [COLCHICINE] |  |  |  |  | 75% |  |
| COc1cccc2c1C(=O)c1c(O)c3c(c(O)c1C2=O)C[C@@](O)(C(=O)CO)C[C@@H]3O[C@H]1C[C@H](N)[C@H](O)[C@H](C)O1 [DOXORUBICIN] |  |  |  |  |  | inhibition in vivo at 0.5 mg/kg (MDA-MB-231 [16]): 50% |
| Cn1nnc2c(C(N)=O)ncn2c1=O [TEMOZOLOMIDE] |  |  |  |  |  | inhibition in vivo at 20 mg/kg [7]: 81% |

Second part, led by results:

| IC50 [3] | Drug recovery [13] | SMILES | IC50 (MDA-MB-231 [1]) | IC50 [2] | Drug recovery [14] | further results |
| --- | --- | --- | --- | --- | --- | --- |
| 0.17 µM |  | C=CCN(CC=C)c1ccc2cc(C(=O)O)c(=O)oc2c1 | > 250 µM | > 250 µM |  |  |
|  | 72% | CC(CCc1ccccc1)NCC(O)c1ccc(O)c(C(N)=O)c1 (stereo not given) [LABETALOL] |  |  | 66% |  |
|  | 80% | CC(C)NCC(O)COc1cccc2ccccc12 (stereo not given) [PROPRANOLOL] |  |  | 67% |  |
|  | 85% | CNC(=C[N+](=O)[O-])NCCSCc1ccc(CN(C)C)o1 [RANITIDINE] |  |  |  |  |
